The sample as a whole holds a higher share of hits than the screen did.
T cruzi growth-1 – blocks T. cruzi growth in NIH3T3 culture; T. cruzi beta-gal in NIH3T3, GalScreen luminescence, 90 h; AID 624255; 5.9% of 77,000 active; inhibition, % at 8.34 µM;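 active = mean inhibition above about 93%, with at least 55% of replicates each passing it, limit read from the data, passing the limit was not always enough; inconclusive = only one of those two conditions holds; inactive = neither condition holds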
IDH1 R132H inh – IDH1 R132H (human) inhibition | IDH1 R132H reductase, diaphorase/resazurin fluorescence, 60 min | inhibition, % at 10 µM | 0.18% of 70,000 active | AID 624101; in the data active = inhibition above about 34%; inconclusive = no clear call, values can overlap the other calls; inactive = below about 11%;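 note: 0% = DMSO and 100% = no enzyme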
GASC1 inh – blocks human GASC-1 (KDM4C) demethylase activity; Q9H3R0; GST-KDM4C 2-372, H3K9me3 peptide, LANCE TR-FRET; inhibition, % at 12.5 µM; 0.15% of 96,000 active; AID 720574;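 active = mean replicate inhibition above about 25%, with at least 55% of replicates also reaching it, limit read from the data, passing the limit was not always enough; inconclusive = only one of those two conditions met; inactive = neither condition met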
Target sequence (Q9H3R0 2-372 limits assumed): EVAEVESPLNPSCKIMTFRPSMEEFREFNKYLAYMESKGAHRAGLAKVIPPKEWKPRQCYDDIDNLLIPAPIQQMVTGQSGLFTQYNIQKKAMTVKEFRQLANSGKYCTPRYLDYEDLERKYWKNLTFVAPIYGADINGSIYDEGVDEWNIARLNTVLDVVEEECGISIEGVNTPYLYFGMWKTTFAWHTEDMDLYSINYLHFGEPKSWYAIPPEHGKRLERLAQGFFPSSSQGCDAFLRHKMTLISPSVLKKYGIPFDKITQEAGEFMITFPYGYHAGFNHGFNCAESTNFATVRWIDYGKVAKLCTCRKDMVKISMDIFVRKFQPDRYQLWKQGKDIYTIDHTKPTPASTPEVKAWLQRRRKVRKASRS
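System: N-terminal GST-fused human GASC-1 (KDM4C) fragment, residues 2-372 / Amount: 10 nM GST-KDM4C in enzyme reaction / Also added: H3K9me3 peptide with Fe(II)/2OG / Times: 30 min demethylation and 1 h detection at room temperature / Signal: LANCE TR-FRET / Read-out basis: Fall in 671/618 emission ratio as inhibition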
T cruzi growth-2 – blocks T. cruzi growth in NIH3T3 host cells; shares compounds with T cruzi growth-1; T. cruzi beta-gal in NIH3T3, GalScreen luminescence, 90 h; inhibition, % at 8.35 µM; 72% of 5,600 active;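 active = mean replicate inhibition above about 95% and at least 55% of replicates individually reaching it, limit read from the data; inconclusive = only one of the two criteria is met; inactive = neither criterion is met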
T cruzi growth-3 – Trypanosoma cruzi proliferation inhibition; shares compounds with T cruzi growth-1; 21% of 5,600 active; T. cruzi beta-gal in NIH3T3, GalScreen luminescence, 90 h; inhibition, % at 2.09 µM;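 active = mean inhibition above about 95%, with at least 55% of replicates also reaching it, limit read from the data; inconclusive = meets just one of the two conditions; inactive = meets neither condition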;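 note: plate controls were neutral control median for no effect and positive control median for full effect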
3T3 cytotox – kills mouse NIH/3T3 fibroblasts; cytotoxicity (signal decrease), % at 8.35 µM; shares compounds with T cruzi growth-1; 14% of 5,600 active; NIH/3T3 viability, CellTiter-Glo ATP luminescence, 90 h;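 active = mean signal decrease across replicates above about 35% based on untreated-well scatter, with enough replicates individually passing, limit read from the data; inconclusive = no rule stated though some were filed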;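 note: 0% = median of neutral control wells and 100% = median of positive control wells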
NIH3T3 tox 2 – NIH/3T3 (mouse) viability loss. shares compounds with T cruzi growth-1. NIH/3T3 viability, CellTiter-Glo ATP luminescence, 90 h. inhibition, % at 24.9 µM. 56% of 5,600 active. AID 651744;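 active = mean loss of cell viability signal at or above a set limit, and enough replicates individually reaching it; inconclusive = meets only the mean limit or only the replicate share; inactive = meets neither condition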;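 note: 0% = median of neutral control wells and 100% = median of positive control wells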
Starred values were filed as active, the others as inactive; ? = inconclusive; . = no result given.

SMILES	T cruzi growth-1	IDH1 R132H inh	GASC1 inh	T cruzi growth-2	T cruzi growth-3	3T3 cytotox	NIH3T3 tox 2
CCC(=O)N1CC[C@H]2[C@H](CO)Nc3ccc(-c4ccc(C(=O)N(C)C)cc4)cc3[C@H]21	106.7*	.	-0.7	104.4*	48.6	-21.8	-8.9
O=C(C[C@@H]1C[C@@H]2c3cc(NC(=O)C4CCC4)ccc3O[C@@H]2[C@@H](CO)O1)NCc1ccccc1F	.	1.3	2.2	.	.	.	.
COC1=C/C(=C/c2c(N)n3c(SC(C)C)nsc3nc2=O)C=CC1=O	.	-0.5	.	.	.	.	.
C[C@@H]1CN([C@H](C)CO)S(=O)(=O)c2ccc(-c3cccc(C(=O)N(C)C)c3)cc2O[C@@H]1CN(C)C(=O)Nc1ccc(F)cc1	21.8	0.2	0.0	.	.	.	.
COc1ccc(OC)c(NC(=O)COc2ccc(C(=O)Nc3ccc(C)cc3)cc2)c1	.	0.2	.	.	.	.	.
CCC(=O)N1CC[C@H]2[C@@H]1c1cc(C#Cc3ccccc3OC)ccc1N(C)[C@H]2CO	98.8*	.	-0.1	110.1*	76.5	22.4	-6.6
O=C(c1ccccn1)N1CC[C@@H]2[C@H]1c1cc(-c3ccc(F)cc3)ccc1N[C@@H]2CO	105.2*	.	-1.6	107.3*	63.1	15.0	30.2*
C[C@H]1CN([C@@H](C)CO)C(=O)Cc2cc(NS(=O)(=O)c3ccc(Cl)cc3)ccc2O[C@@H]1CN(C)Cc1ccc2c(c1)OCO2	106.9*	2.1	-1.3	97.8*	16.6	-1.5	5.9
COCC#Cc1ccc2c(c1)O[C@H](CN(C)Cc1ccccc1)[C@@H](C)CN([C@@H](C)CO)S2(=O)=O	?	-0.9	-1.8	101.9*	72.4	20.9	104.1*
CCN1CCN(C(=O)C2CCCN2S(=O)(=O)c2cccc3nsnc23)CC1 (centres undefined)	.	0.2	.	.	.	.	.
COCC#Cc1ccc2c(c1)O[C@@H](CN(C)CC1CCCC1)[C@H](C)CN([C@H](C)CO)S2(=O)=O	109.6*	-2.2	4.1	97.9*	46.6	44.2*	103.8*
O=C(Nc1ccc(Cl)c(Cl)c1)C(Cc1ccccc1)N1C(=O)c2ccccc2C1=O (centres undefined)	.	0.3	.	.	.	.	.
C[C@H](CO)N1C[C@H](C)[C@H](CN(C)S(=O)(=O)c2ccccc2F)Oc2cc(C#Cc3ccccc3)ccc2S1(=O)=O	124.6*	-3.0	-4.1	109.8*	79.0	-1.1	-0.1
COc1ccc(NC(=O)N(C)C[C@@H]2OCCCC[C@@H](C)Oc3ccc(NC(=O)Nc4ccc(C(F)(F)F)cc4)cc3C(=O)N([C@@H](C)CO)C[C@@H]2C)cc1	.	1.1	0.9	.	.	.	.
C[C@H]1CN([C@@H](C)CO)C(=O)CCCn2cc(nn2)CO[C@H]1CN(C)C(=O)c1ccc(N2CCN(C)CC2)cc1	?	0.8	1.4	41.5	-20.0	-24.8	-37.6
C[C@@H]1CN([C@H](C)CO)C(=O)c2cccc(NC(=O)Nc3ccc4c(c3)OCO4)c2O[C@H]1CN(C)Cc1ccc(C(=O)Nc2ccccc2N)cc1	112.1*	.	0.1	102.3*	91.7	-1.1	71.4*
C[C@@H]1CCCCO[C@@H](CN(C)Cc2ccc3c(c2)OCO3)[C@@H](C)CN([C@H](C)CO)C(=O)c2cc(NS(=O)(=O)c3ccc(Cl)cc3)ccc2O1	90.3	.	-0.7	.	.	.	.
COc1ccc(CN(C)C[C@@H]2Oc3ccc(NC(=O)Nc4cccc5ccccc45)cc3C(=O)N([C@@H](C)CO)C[C@@H]2C)cc1	-20.0	-0.3	-4.0	.	.	.	.
CCCC#Cc1cnc2c(c1)C(=O)N([C@H](C)CO)C[C@H](C)[C@@H](CN(C)Cc1ccccc1F)O2	85.5	-4.3	1.4	.	.	.	.
CCCNC(=O)[C@H]1[C@H](CO)[C@H]2Cn3c(ccc(C4=CCCC4)c3=O)[C@@H]1N2C(C)=O	-3.8	.	4.9	.	.	.	.
CC(=O)N(C)C[C@H]1Oc2cc(C3=CCCCC3)ccc2S(=O)(=O)N([C@H](C)CO)C[C@@H]1C	42.3	.	0.6	.	.	.	.
COC(=O)c1ccccc1NC(=O)CSc1nnc(-c2cc3cccc(OC)c3o2)n1C	.	-0.7	.	.	.	.	.
Cc1noc(C)c1NC(=O)Nc1ccc2c(c1)C(=O)N(C)[C@@H]1CC[C@H](CC(=O)N[C@@H]3CCN(Cc4ccccc4)C3)O[C@H]1CO2	36.2	.	1.9	.	.	.	.
O=S(=O)(c1ccccc1)N1CCCCN2[C@@H](CO)[C@H](c3ccc(C#Cc4ccccc4)cc3)[C@@H]2C1	71.4	.	0.6	.	.	.	.
C[C@H]1CCCCO[C@@H](CN(C)S(=O)(=O)c2ccc(Cl)cc2)[C@@H](C)CN([C@@H](C)CO)C(=O)c2cc(NS(=O)(=O)c3ccc(Cl)cc3)ccc2O1	94.5	3.2	0.1	.	.	.	.
SMILES	T cruzi growth-1	IDH1 R132H inh	GASC1 inh	T cruzi growth-2	T cruzi growth-3	3T3 cytotox	NIH3T3 tox 2
CC=Cc1ccc2n(c1=O)C[C@@H]1[C@@H](CO)[C@H](C(=O)NCc3ccccc3Cl)N(S(C)(=O)=O)[C@H]21 (mixture of isomers)	97.5*	.	0.2	80.7	8.3	-12.7	2.0
O=C(NCCCN1CCOCC1)c1cnn2c(C(F)(F)F)cc(-c3ccccc3)nc12	.	0.4	.	.	.	.	.
C/C=C1/[C@H](O[C@@H]2O[C@H](CO)[C@@H](O)[C@H](O)[C@H]2O)OC=C(C(=O)OC)[C@H]1CC(=O)OCCc1ccc(O)c(O)c1	.	19.0	.	.	.	.	.
CC(C)NC(=O)Nc1ccc2c(c1)C(=O)N([C@@H](C)CO)C[C@@H](C)[C@H](CN(C)C(=O)Nc1ccc(C(F)(F)F)cc1)OCCCC[C@@H](C)O2	102.2*	.	-2.2	102.4*	8.6	14.0	6.9
CN(C)CC#Cc1ccc([C@@H]2[C@@H](CO)N3CCCCN(C(=O)Nc4ccc(F)cc4)C[C@@H]23)cc1	?	.	4.3	106.2*	81.6	1.6	?
CCC(Oc1ccccc1)C(=O)Nc1cc2oc3ccccc3c2cc1OC (centres undefined)	.	0.3	.	.	.	.	.
Cc1oc(S(=O)(=O)N2CCOCC2)cc1-c1nc(-c2ccc(C(C)(C)C)cc2)no1	.	0.5	.	.	.	.	.
COc1ccc(NC(=O)Nc2ccc3c(c2)C(=O)N([C@H](C)CO)C[C@@H](C)[C@H](CN(C)S(=O)(=O)c2ccc(OC)cc2)O3)cc1	-0.4	-0.7	-1.9	.	.	.	.
O=C(Cn1cnc2ccccc2c1=O)Nc1ccc(Br)cc1F	.	0.4	.	.	.	.	.
C[C@@H]1CN([C@H](C)CO)S(=O)(=O)c2ccc(C#CC3CC3)cc2O[C@@H]1CN(C)Cc1ccccc1	-5.8	-0.1	0.6	.	.	.	.
Cc1ccccc1-c1ccc([C@@H]2[C@@H](CO)N3CCCCN(C(=O)c4cccnc4)C[C@H]23)cc1	34.4	.	-0.3	.	.	.	.
COc1cccc(S(=O)(=O)N2CCCCN3[C@H](CO)[C@@H](c4ccc(-c5cccnc5)cc4)[C@H]3C2)c1	54.9	.	0.1	.	.	.	.
C[C@H](CO)N1C[C@H](C)[C@H](CN(C)C(=O)Nc2ccc(F)cc2)Oc2cc(-c3ccc(F)cc3)ccc2S1(=O)=O	118.9*	3.8	-3.8	104.5*	74.5	10.8	56.0*
CCOC(=O)c1c(NC(=O)c2nc3ncccn3n2)sc(C)c1C	.	-0.4	.	.	.	.	.
C[C@H]1CCCCO[C@@H](CN(C)C(=O)Nc2cccc3ccccc23)[C@@H](C)CN([C@@H](C)CO)C(=O)c2cc(NC(=O)Cc3ccccc3)ccc2O1	102.0*	2.8	-0.3	115.0*	63.1	7.5	8.7
Cc1ccc([N+](=O)[O-])cc1NC(=O)Cn1cnc2ccccc2c1=O	.	0.0	.	.	.	.	.
C/C=C/c1ccc2c(c1)O[C@H](CN(C)C(=O)Nc1ccc(C(F)(F)F)cc1)[C@@H](C)CN([C@H](C)CO)S2(=O)=O	?	0.1	-2.3	101.7*	100.6*	36.3*	68.0*
